The structures appear in SMILES notation. Converted amounts (≈) assume the structure as drawn.

Usually MIC90 stands for the lowest concentration that inhibits either 90% of growth or 90% of the strains tested, depending on the study.

The test system of assay [1] is Staphylococcus aureus. The assay can be described thus: Antibacterial activity against vancomycin/methicillin-susceptible Staphylococcus aureus Newman […] after 24 hrs by broth microdilution method. The assay is classed as functional. In short, it runs like this: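 Broth microdilution in cation-adjusted Mueller-Hinton II broth. […] Each well received ~10^5 CFU of exponential-phase bacteria and was incubated at 37 °C for 24 h. MIC was taken as the lowest concentration giving complete growth inhibition, interpreted per CLSI.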
Background: Dilution methods test growth across graded concentrations, often in twofold steps.

In assay [2] the test system is Staphylococcus aureus. Kind of assay: Antibacterial activity against healthcare-associated methicillin-resistant/vancomycin-intermediate Staphylococcus aureus Mu50 after 24 hrs by broth microdilution method. The assay is classed as functional. The following applies: Mu50, 24 h. In short, it runs like this:
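Broth microdilution in cation-adjusted Mueller-Hinton II broth. DMSO stocks were diluted in broth and twofold serially from 128 to 0.0625 μg/mL or lower. Each well was inoculated with ~10^5 CFU of exponential-phase bacteria and incubated at 37 °C for 24 h. MIC was the lowest concentration giving complete growth inhibition, read per CLSI. Growth controls contained broth plus DMSO.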

As to `CCCCCCc1ccc(CN[C@@]2(C)C[C@H](O[C@H]3[C@H](Oc4c5cc6cc4Oc4ccc(cc4Cl)[C@@H](O)[C@@H](NC(=O)[C@@H](CC(C)C)NC)C(=O)N[C@@H](CC(N)=O)C(=O)N[C@H]6C(=O)N[C@H]4C(=O)N[C@H](C(=O)N[C@H](C(=O)O)c6cc(O)c(CNCCCNC(=O)[C@H](O)[C@@H](O)[C@H](O)[C@H](O)CO)c(O)c6-c6cc4ccc6O)[C@H](O)c4ccc(c(Cl)c4)O5)O[C@H](CO)[C@@H](O)[C@@H]3O)O[C@@H](C)[C@H]2O)cc1`, the MIC90 in assay [1] came out at 0.12 µg/mL (≈ 0.0636 µM); in assay [2] it was 0.5 µg/mL (≈ 0.265 µM).
For `CN[C@H](CC(C)C)C(=O)N[C@H]1C(=O)N[C@@H](CC(N)=O)C(=O)N[C@H]2C(=O)N[C@H]3C(=O)N[C@H](C(=O)N[C@H](C(=O)O)c4cc(O)c(CNCCO)c(O)c4-c4cc3ccc4O)[C@H](O)c3ccc(c(Cl)c3)Oc3cc2cc(c3O[C@@H]2O[C@H](CO)[C@@H](O)[C@H](O)[C@H]2O[C@H]2C[C@](C)(NCc3ccc(-c4ccncc4)cc3)[C@H](O)[C@H](C)O2)Oc2ccc(cc2Cl)[C@H]1O` the same measures were 0.5 µg/mL (≈ 0.296 µM) and 2 µg/mL (≈ 1.18 µM).
`CCCCCCCCCC(=O)N[C@@]1(C)C[C@H](O[C@H]2[C@H](Oc3c4cc5cc3Oc3ccc(cc3Cl)[C@@H](O)[C@@H](NC(=O)[C@@H](CC(C)C)NC)C(=O)N[C@@H](CC(N)=O)C(=O)N[C@H]5C(=O)N[C@H]3C(=O)N[C@H](C(=O)N[C@H](C(=O)O)c5cc(O)c(CNCCCNC(=O)[C@H](O)[C@@H](O)[C@H](O)[C@H](O)CO)c(O)c5-c5cc3ccc5O)[C@H](O)c3ccc(c(Cl)c3)O4)O[C@H](CO)[C@@H](O)[C@@H]2O)O[C@@H](C)[C@H]1O`: the figures for the MIC90 in assay [1] and in assay [2] were 32 µg/mL (≈ 17.1 µM) and 64 µg/mL (≈ 34.3 µM), respectively.
As to `CN[C@H](CC(C)C)C(=O)N[C@H]1C(=O)N[C@@H](CC(N)=O)C(=O)N[C@H]2C(=O)N[C@H]3C(=O)N[C@H](C(=O)N[C@H](C(=O)O)c4cc(O)c(CN[C@H]5C(O)O[C@H](CO)[C@H](O)[C@@H]5O)c(O)c4-c4cc3ccc4O)[C@H](O)c3ccc(c(Cl)c3)Oc3cc2cc(c3O[C@@H]2O[C@H](CO)[C@@H](O)[C@H](O)[C@H]2O[C@H]2C[C@](C)(NCc3ccc(C#C[Si](C)(C)C)cc3)[C@H](O)[C@H](C)O2)Oc2ccc(cc2Cl)[C@H]1O` (some centres undefined), the MIC90 in assay [1] stood at 0.5 µg/mL (≈ 0.274 µM); in assay [2], 2 µg/mL (≈ 1.09 µM).
The matching figures for `CCCCCCCCCCC(=O)N[C@@]1(C)C[C@H](O[C@H]2[C@H](Oc3c4cc5cc3Oc3ccc(cc3Cl)[C@@H](O)[C@@H](NC(=O)[C@@H](CC(C)C)NC)C(=O)N[C@@H](CC(N)=O)C(=O)N[C@H]5C(=O)N[C@H]3C(=O)N[C@H](C(=O)N[C@H](C(=O)O)c5cc(O)c(CNCCCNC(=O)[C@H](O)[C@@H](O)[C@H](O)[C@H](O)CO)c(O)c5-c5cc3ccc5O)[C@H](O)c3ccc(c(Cl)c3)O4)O[C@H](CO)[C@@H](O)[C@@H]2O)O[C@@H](C)[C@H]1O`: 16 µg/mL (≈ 8.5 µM) and 32 µg/mL (≈ 17 µM).
For the compound `CCCCCCCCCN[C@@]1(C)C[C@H](O[C@H]2[C@H](Oc3c4cc5cc3Oc3ccc(cc3Cl)[C@@H](O)[C@@H](NC(=O)[C@@H](CC(C)C)NC)C(=O)N[C@@H](CC(N)=O)C(=O)N[C@H]5C(=O)N[C@H]3C(=O)N[C@H](C(=O)N[C@H](C(=O)O)c5cc(O)c(CNCCO)c(O)c5-c5cc3ccc5O)[C@H](O)c3ccc(c(Cl)c3)O4)O[C@H](CO)[C@@H](O)[C@@H]2O)O[C@@H](C)[C@H]1O`, the MIC90 stood at 0.12 µg/mL (≈ 0.0728 µM) in assay [1] and 0.5 µg/mL (≈ 0.303 µM) in assay [2].
`CN[C@H](CC(C)C)C(=O)N[C@H]1C(=O)N[C@@H](CC(N)=O)C(=O)N[C@H]2C(=O)N[C@H]3C(=O)N[C@H](C(=O)N[C@H](C(=O)O)c4cc(O)c(CNCCCNC(=O)[C@H](O)[C@@H](O)[C@H](O)[C@H](O)CO)c(O)c4-c4cc3ccc4O)[C@H](O)c3ccc(c(Cl)c3)Oc3cc2cc(c3O[C@@H]2O[C@H](CO)[C@@H](O)[C@H](O)[C@H]2O[C@H]2C[C@](C)(NCc3ccc4c(c3)OCC4)[C@H](O)[C@H](C)O2)Oc2ccc(cc2Cl)[C@H]1O`: the MIC90 is 4 µg/mL (≈ 2.17 µM) in assay [1] and 8 µg/mL (≈ 4.33 µM) in assay [2].

(Values after ChEMBL document CHEMBL4052823, “Extra Sugar on Vancomycin: New Analogues for Combating Multidrug-Resistant Staphylococcus aureus and Vancomycin-Resistant Enterococci” (J Med Chem, 2018).)
